Assay results gathered from unrelated publications.
Lines come from different studies, so protocols differ.
Read-out: metabolic stability
Matrix: liver microsomes

`CC1=C(C(N)=O)C(=O)/C(=C\c2cc(C)n(-c3ccccc3C(F)(F)F)c2C)N1` gave a microsomal CLint of 93 µL/min/mg (mouse; 1 µM).
The microsomal CLint of `CCOC(=O)c1c(-c2cccc(Br)c2)[nH]c2cc(OC)c(F)cc2c1=O` is reported as less than 4 µL/min/mg (female CD-1 mouse; 19.8 µM, pH 7.4).
`Cc1cc(Nc2ccc(C(F)(F)F)cc2)n2nc(C(C)(F)F)nc2n1` has a microsomal CLint of less than 10 µL/min/mg (mouse; 1 µM, pH 7.4).
With `COc1cc2[nH]c(-c3cccc(Oc4ccccc4)c3)c(C(=O)OCCCN3CCOCC3)c(=O)c2cc1F` the microsomal CLint was greater than 15 µL/min/mg (female CD-1 mouse; 19.8 µM, pH 7.4).
The microsomal CLint of `Cc1cc(NC(=O)Nc2ccc3c(c2)OC(F)(F)O3)cc(C(F)(F)F)n1` is reported as 36 µL/min/mg (mouse).
For `CCC(F)(F)c1nc2nc(C)cc(Nc3ccc(S(F)(F)(F)(F)F)cc3)n2n1`, the microsomal CLint was less than 10 µL/min/mg (mouse; 1 µM, pH 7.4).
`CCOC(=O)C1=C(C)N/C(=C/c2cc(C)n(Cc3ccc(C(F)(F)F)cc3)c2C)C1=O` gave a microsomal CLint of 103 µL/min/mg (mouse; 1 µM).
The microsomal CLint of `Cc1cc(Nc2ccc(S(F)(F)(F)(F)F)cc2)n2ccnc2n1` is reported as 30 µL/min/mg (mouse).
`CCC(F)(F)c1nc2nc(C)cc(Nc3ccc(C(F)(F)F)cc3)n2n1` has a microsomal CLint of less than 10 µL/min/mg (mouse; 1 µM, pH 7.4).
`N#CC1CCN(c2nc(-c3ccccn3)nc3ccccc23)CC1` has a microsomal CLint of 105 µL/min/mg (mouse).
With `Clc1ccc(COc2cncc(-c3cnn(C4CCNCC4)c3)c2)c(Cl)c1` the microsomal CLint was 28.9 µL/min/mg (mouse).
`c1ccc(CN2CCN(c3nc(-c4ccccn4)nc4ccccc34)CC2)cc1` gave a microsomal CLint of 393 µL/min/mg (mouse).
`CCOC(=O)c1c(-c2cccc(Oc3ccccc3)c2)[nH]c2cc(OC)ccc2c1=O` gave a microsomal CLint of greater than 15 µL/min/mg (female CD-1 mouse; 19.8 µM, pH 7.4).
`c1ccc(C2CCN(c3nc(-c4cnn5cccnc45)nc4ccccc34)C2)nc1` (stereo not shown) gave a microsomal CLint of 153 µL/min/mg (mouse).
With `CCOC(=O)c1c(-c2cccc(Cl)c2)[nH]c2cc(OC)ccc2c1=O` the microsomal CLint was greater than 15 µL/min/mg (female CD-1 mouse; 19.8 µM, pH 7.4).
`COc1ccc(Nc2nc(-c3ccccn3)nc3ccccc23)cc1` gave a microsomal CLint of 158 µL/min/mg (mouse).
`CS(=O)(=O)c1ccc(-c2cnc(N)c(-c3ccc(C(F)(F)F)nc3)c2)cc1` has a microsomal CLint of less than 11.6 µL/min/mg (male CD-1 mouse; 1 µM).
`FC(F)(F)c1ccccc1-c1nc(N2CCC(c3ccccn3)C2)c2ccccc2n1` (stereo not shown) gave a microsomal CLint of 688 µL/min/mg (mouse).
`O=C(C1CCCCC1)N1CC(=O)N2CCc3ccccc3[C@@H]2C1` gave a microsomal CLint of greater than 1000 µL/min/mg (mouse; 0.1 µM, pH 7.4).
